Source: ChEMBL document CHEMBL1155079, “N-Hydroxypyrazolyl glycine derivatives as selective N-methyl-D-aspartic acid receptor ligands” (J Med Chem, 2008)
The source made the active and inactive calls. The calls are words filed in the database; no cut-off is given here.

Target: Ionotropic glutamate receptor NMDA 1/2D (Rattus norvegicus) (UniProt P35439+Q62645)
Experiment: Activity at rat NR1/NR2D receptor expressed in Xenopus oocytes by two voltage clamp electrophysiology relative to glutamate
Type: cell-based
Conditions: Oocyte
Summary of the method: (§1)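 Two-electrode voltage clamp on Xenopus oocytes injected with cRNA for NR1 plus the named NR2 subunit. Holding potential −60 to −40 mV. Continuous perfusion at 23 °C with 90 NaCl, 0.5 BaCl2, 1 KCl, 0.01 EDTA, 10 HEPES (mM), pH 7.6, with 20 μM glycine present throughout. Concentration–response data from each oocyte fitted to the Hill equation; mean ± SEM of logEC50 and nH. Relative Imax = fitted agonist Imax / maximal glutamate response in the same recording.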

Imax | Compound
0.8 | CN[C@H](CC(=O)O)C(=O)O [N-METHYL-D-ASPARTIC ACID (NMDA)]
0.37 | CCCc1cnn(O)c1C(N)C(=O)O (racemic)
0.73 | NC(C(=O)O)c1c(Cl)cnn1O (racemic)
0.7 | CCc1cnn(O)c1C(N)C(=O)O (racemic)

Target: Glutamate NMDA receptor; Grin1/Grin2b (Rattus norvegicus) (UniProt P35439+Q00960)
Experiment: Activity at rat recombinant NR1/NR2B receptor expressed in Xenopus oocytes by two voltage clamp electrophysiology relative to glutamate
Type: cell-based
Conditions: Oocyte
Summary of the method: as §1

Imax | Compound
0.61 | N[C@@H](C(=O)O)c1ccnn1O
0.58 | NC(C(=O)O)c1ccnn1O (racemic)
0.33 | N[C@@H](C(=O)O)c1c(Cl)cnn1O

Continued, compound first:

Compound | Imax
Cc1cnn(O)c1[C@@H](N)C(=O)O | 0.23
CN[C@H](CC(=O)O)C(=O)O [N-METHYL-D-ASPARTIC ACID (NMDA)] | 0.77
CCCc1cnn(O)c1C(N)C(=O)O (racemic) | 0.06
NC(C(=O)O)c1c(Cl)cnn1O (racemic) | 0.29
CCCc1cnn(O)c1[C@@H](N)C(=O)O | 0.09
CCc1cnn(O)c1[C@@H](N)C(=O)O | 0.46
CCc1cnn(O)c1C(N)C(=O)O (racemic) | 0.45

Target: Glutamate NMDA receptor; Grin1/Grin2b (Rattus norvegicus, UniProt P35439+Q00960)
Experiment: Activity at rat recombinant NR1/NR2B receptor expressed in Xenopus oocytes assessed as effect on glutamate-induced current by two voltage clamp electrophysiology
Type: cell-based, Oocyte
Conditions: not given
Summary of the method: as §1, with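 “nH.” for “nH. Relative Imax = fitted agonist Imax / maximal glutamate response in the same recording.”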

EC50 [µM] | Compound
14 | N[C@@H](C(=O)O)c1ccnn1O
48 | NC(C(=O)O)c1ccnn1O (racemic)
58 | N[C@@H](C(=O)O)c1c(Cl)cnn1O

Continued, compound first:

Compound | EC50 [µM]
Cc1cnn(O)c1[C@@H](N)C(=O)O | 36
CN[C@H](CC(=O)O)C(=O)O [N-METHYL-D-ASPARTIC ACID (NMDA)] | 22
CCCc1cnn(O)c1C(N)C(=O)O (racemic) | 105
NC(C(=O)O)c1c(Cl)cnn1O (racemic) | 149
CCCc1cnn(O)c1[C@@H](N)C(=O)O | 63
CCc1cnn(O)c1[C@@H](N)C(=O)O | 34
CCc1cnn(O)c1C(N)C(=O)O (racemic) | 68

Target: not listed separately
Experiment: Displacement of [3H]AMPA from AMPA receptor in rat cortical synaptosome
Type: tissue-based, Brain
Conditions: not given
Summary of the method: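 Binding to rat cortical synaptosome membranes using 5 nM [3H]AMPA (45.5 Ci/mmol) as radioligand.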

IC50 [µM] | Compound
> 100 | N[C@@H](C(=O)O)c1ccnn1O
> 100 | NC(C(=O)O)c1ccnn1O (racemic)
> 100 | Cc1cnn(O)c1C(N)C(=O)O (racemic)
> 100 | Cc1cnn(O)c1[C@H](N)C(=O)O
> 100 | N[C@H](C(=O)O)c1c(Cl)cnn1O
> 100 | N[C@H](C(=O)O)c1ccnn1O

The remaining lines, values behind:

Compound | IC50 [µM]
CCc1cnn(O)c1[C@H](N)C(=O)O | > 100
Cc1cnn(O)c1[C@@H](N)C(=O)O | > 100
CCCc1cnn(O)c1[C@H](N)C(=O)O | > 100
CCCc1cnn(O)c1C(N)C(=O)O (racemic) | > 100
NC(C(=O)O)c1c(Cl)cnn1O (racemic) | > 100
CCCc1cnn(O)c1[C@@H](N)C(=O)O | > 100
CC(C)c1cnn(O)c1[C@@H](N)C(=O)O | > 100
CCc1cnn(O)c1[C@@H](N)C(=O)O | > 100
CCc1cnn(O)c1C(N)C(=O)O (racemic) | > 100
CC(C)c1cnn(O)c1C(N)C(=O)O (racemic) | > 100
CC(C)c1cnn(O)c1[C@H](N)C(=O)O | > 100

Target: Glutamate NMDA receptor; Grin1/Grin2c (Rattus norvegicus) (UniProt P35439+Q00961)
Experiment: Activity at rat recombinant NR1/NR2C receptor expressed in Xenopus oocytes by two voltage clamp electrophysiology relative to glutamate
Type: cell-based
Conditions: Oocyte
Summary of the method: as §1

Imax | Compound
0.73 | CN[C@H](CC(=O)O)C(=O)O [N-METHYL-D-ASPARTIC ACID (NMDA)]
0.22 | CCCc1cnn(O)c1C(N)C(=O)O (racemic)
0.52 | NC(C(=O)O)c1ccnn1O (racemic)
0.55 | NC(C(=O)O)c1c(Cl)cnn1O (racemic)
0.52 | CCc1cnn(O)c1C(N)C(=O)O (racemic)

Target: not listed separately
Experiment: Displacement of [3H]KAIN from KA receptor in rat cortical synaptosome
Type: tissue-based, Brain
Conditions: not given

IC50 [µM] | Compound
> 100 | N[C@@H](C(=O)O)c1ccnn1O
> 100 | NC(C(=O)O)c1ccnn1O (racemic)
> 100 | Cc1cnn(O)c1C(N)C(=O)O (racemic)
> 100 | Cc1cnn(O)c1[C@H](N)C(=O)O
> 100 | N[C@H](C(=O)O)c1c(Cl)cnn1O
> 100 | N[C@H](C(=O)O)c1ccnn1O

Further lines, the compound ahead of its results:

Compound | IC50 [µM]
CCc1cnn(O)c1[C@H](N)C(=O)O | > 100
Cc1cnn(O)c1[C@@H](N)C(=O)O | > 100
CCCc1cnn(O)c1[C@H](N)C(=O)O | > 100
CCCc1cnn(O)c1C(N)C(=O)O (racemic) | > 100
NC(C(=O)O)c1c(Cl)cnn1O (racemic) | > 100
CCCc1cnn(O)c1[C@@H](N)C(=O)O | > 100
CC(C)c1cnn(O)c1[C@@H](N)C(=O)O | > 100
CCc1cnn(O)c1[C@@H](N)C(=O)O | > 100
CCc1cnn(O)c1C(N)C(=O)O (racemic) | > 100
CC(C)c1cnn(O)c1C(N)C(=O)O (racemic) | > 100
CC(C)c1cnn(O)c1[C@H](N)C(=O)O | > 100

Target: T1, Glutamate NMDA receptor; Grin1/Grin2a (Rattus norvegicus) (UniProt P35439+Q00959)
Experiment: (§2) Activity at rat recombinant NR1/NR2A receptor expressed in Xenopus oocytes assessed as effect on glutamate-induced current by two voltage clamp electrophysiology
Type: cell-based
Conditions: Oocyte
Summary of the method: as §1, with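 “nH.” for “nH. Relative Imax = fitted agonist Imax / maximal glutamate response in the same recording.”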

Activity | Compound
inactive | CCCc1cnn(O)c1C(N)C(=O)O (racemic)

Target: Glutamate NMDA receptor; Grin1/Grin2a (Rattus norvegicus, UniProt P35439+Q00959)
Experiment: as §2
Type: cell-based, Oocyte
Conditions: not given
Summary of the method: as §1, with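 “nH.” for “nH. Relative Imax = fitted agonist Imax / maximal glutamate response in the same recording.”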

EC50 [µM] | Compound
75 | CN[C@H](CC(=O)O)C(=O)O [N-METHYL-D-ASPARTIC ACID (NMDA)]
82 | NC(C(=O)O)c1ccnn1O (racemic)
565 | NC(C(=O)O)c1c(Cl)cnn1O (racemic)
47 | CCc1cnn(O)c1C(N)C(=O)O (racemic)

Target: T1, Glutamate NMDA receptor; Grin1/Grin2a (Rattus norvegicus)
Experiment: Activity at rat recombinant NR1/NR2A receptor expressed in Xenopus oocytes by two voltage clamp electrophysiology relative to glutamate
Type: cell-based
Conditions: Oocyte
Summary of the method: as §1

Imax | Activity | Compound
0.9 |  | CN[C@H](CC(=O)O)C(=O)O [N-METHYL-D-ASPARTIC ACID (NMDA)]
 | inactive | CCCc1cnn(O)c1C(N)C(=O)O (racemic)
0.45 |  | NC(C(=O)O)c1ccnn1O (racemic)
0.07 |  | NC(C(=O)O)c1c(Cl)cnn1O (racemic)
0.05 |  | CCc1cnn(O)c1C(N)C(=O)O (racemic)

Target: Ionotropic glutamate receptor NMDA 1/2D (Rattus norvegicus, UniProt P35439+Q62645)
Experiment: Activity at rat NR1/NR2D receptor expressed in Xenopus oocytes assessed as effect on glutamate-induced current by two voltage clamp electrophysiology
Type: cell-based, Oocyte
Conditions: not given
Summary of the method: as §1, with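 “nH.” for “nH. Relative Imax = fitted agonist Imax / maximal glutamate response in the same recording.”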

EC50 [µM] | Compound
8.3 | CN[C@H](CC(=O)O)C(=O)O [N-METHYL-D-ASPARTIC ACID (NMDA)]
153 | CCCc1cnn(O)c1C(N)C(=O)O (racemic)
152 | NC(C(=O)O)c1c(Cl)cnn1O (racemic)
43 | CCc1cnn(O)c1C(N)C(=O)O (racemic)

Target: Glutamate NMDA receptor
Experiment: Displacement of [3H]CGP39653 from NMDA receptor in rat cortical synaptosome
Type: tissue-based, Brain
Conditions: not given

Ki [µM] | Compound
2.2 | N[C@@H](C(=O)O)c1ccnn1O
10 | NC(C(=O)O)c1ccnn1O (racemic)
22 | Cc1cnn(O)c1C(N)C(=O)O (racemic)
2.9 | N[C@@H](C(=O)O)c1c(Cl)cnn1O
> 100 | Cc1cnn(O)c1[C@H](N)C(=O)O
25 | N[C@H](C(=O)O)c1c(Cl)cnn1O
> 100 | N[C@H](C(=O)O)c1ccnn1O

Further lines, the compound ahead of its results:

Compound | Ki [µM]
CCc1cnn(O)c1[C@H](N)C(=O)O | > 100
Cc1cnn(O)c1[C@@H](N)C(=O)O | 2.2
CCCc1cnn(O)c1[C@H](N)C(=O)O | > 100
CCCc1cnn(O)c1C(N)C(=O)O (racemic) | 14
NC(C(=O)O)c1c(Cl)cnn1O (racemic) | 2.9
CCCc1cnn(O)c1[C@@H](N)C(=O)O | 6.9
CC(C)c1cnn(O)c1[C@@H](N)C(=O)O | 13
CCc1cnn(O)c1[C@@H](N)C(=O)O | 4.4
CCc1cnn(O)c1C(N)C(=O)O (racemic) | 13
CC(C)c1cnn(O)c1C(N)C(=O)O (racemic) | 20
CC(C)c1cnn(O)c1[C@H](N)C(=O)O | > 100

Target: Glutamate NMDA receptor; Grin1/Grin2c (Rattus norvegicus, UniProt P35439+Q00961)
Experiment: Activity at rat recombinant NR1/NR2C receptor expressed in Xenopus oocytes assessed as effect on glutamate-induced current by two voltage clamp electrophysiology
Type: cell-based, Oocyte
Conditions: not given
Summary of the method: as §1, with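 “nH.” for “nH. Relative Imax = fitted agonist Imax / maximal glutamate response in the same recording.”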

EC50 [µM] | Compound
23 | CN[C@H](CC(=O)O)C(=O)O [N-METHYL-D-ASPARTIC ACID (NMDA)]
429 | CCCc1cnn(O)c1C(N)C(=O)O (racemic)
54 | NC(C(=O)O)c1ccnn1O (racemic)
255 | NC(C(=O)O)c1c(Cl)cnn1O (racemic)
91 | CCc1cnn(O)c1C(N)C(=O)O (racemic)
